Assay results reported in the RNAGym collection of RNA variant scans (doi:10.1126/science.aae0568).
This sample holds only a part of the variants without activity.

B1: tRNA (parent)
chain: GUUCCGUUGGCGUAAUGGUAACGCGUCUCCCUCCUAAGGAGAAGACUGCGGGUUCGAGUCCCGUACGGAACG

Variants of: B1
Assay: yeast fitness relative to wild type (ratio to wild type); higher = fitter; tRNA-Arg(CCU), competitive growth, 37 C, YPD
Procedure, shortened: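 For this measurement, the tRNA-Arg(CCU) gene was varied by chemical synthesis at a 3% per-site mutation rate across 69 sites, and each variant was placed at the native genomic locus in Saccharomyces cerevisiae. The pooled strains went through a 24-hour competition in YPD at 37°C in six parallel replicates, with amplicons from start and end populations read by 100-nucleotide paired-end sequencing. Darwinian fitness relative to wild type followed from the change in each genotype's frequency. Genotypes needed ≥ 100 starting reads, and estimates < 0.5 were set to 0.5.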

Variant	yeast fitness
GUUCCGUUGACGUAAUGGUAACGCGUCUCCCUCCUAAGGAGAAGACUGCGGGUUCGACUCCCGUACGGAUCG [G10A G58C A70U]	0.701
GUUCCGUUGGCGUACUGGUAACGCGUCUCCCUCCUCAGGAGAAGACUACGGGUUCGAGUCCCGUACAGAACG [A15C A36C G48A G67A]	0.541
GUUCCGUUGGCGUAAUCGUAAGGCGUCUCUCUCCUAAGGACAAGAUUGCGGGUUCGAGUCCCGUACGGAACG [G17C C22G C30U G41C C46U]	0.708
GGUCCGUUGGCGUAGUGGUAACGCGUCUCCCUCCUAAGGAGAAGACUGCGGGUUCGAGUCCCGUACGGAACG [U2G A15G]	0.812
GUUCCGUUCGCGUAAUGGUUACGCGUCACCCUCCUAAGGAGAAGACUGCGGGUUCGAGUCCCGUACGGAACG [G9C A20U U28A]	0.535
GUUCCGUUGGCGUAAUGGUAACGCAGCUCCCUCCUAAGGAGAAGACUGCGGGUUCGAGUCCCGUACGGAACG [G25A U26G]	0.805
GUUCCGUUGGCGUAAUGGUAACGCCUCUCCCUCCUAAGGAGAAGACUGCGGGUUCGAGUCCCAUACGGAACG [G25C G63A]	0.955
GUCCCGUUGGCGUAAUGGUAACGCGUCUCUCUCCUAAGGAGGAGACUGCGGGUUCGACUCCCGUACGGAACG [U3C C30U A42G G58C]	≤ 0.5
GUUCCGUUGGCGUAAUGCUAACACCUCUCCCUCCUAGGGAGACGACUGCGGGUUCGAGUCCCGUACGGAACG [G18C G23A G25C A37G A43C]	≤ 0.5
GUCCCGUUGGCGUAAUGGUAUCGCGUCUCCCUCCUAAGGAGAAGACUGCGGGUUCGAGUCCCGUACGGUACG [U3C A21U A69U]	0.537
GUUCCGUUGGCGUAAUGGUAACGUGUCUCCCUCCCAAGGAGAAGACUGCGGGUUCGAGUCCCGUACGGAACG [C24U U35C]	0.778
GUUCCCUUGGCGUAAUGGUAACGCGUCUCCUUCCAAAGGAGAAGAGUAUGGGUUCGAGUCCCGCACGGAACG [G6C C31U U35A C46G G48A C49U U64C]	≤ 0.5
GUUCCGUUGGCGUAAUGGUAACGCGUCUCCCUCCUAAGGAGAAGACUGCGGGUUCCAGUCCCGUACGGAGCG [G56C A70G]	0.672
GUUCCGUUGGCGUAAUAGUAACGCCUCUCCCUCCUAAGGAGAAGACUGCGGGUUCGAGUCCCGUCCGGAACG [G17A G25C A65C]	0.611
GUUCCGUUGGCGUAUUGGUAACGCGUCUCCCUCCUCAGGAGAAGACUGCGGGUUCGAGUCCCGUACGGAACG [A15U A36C]	≤ 0.5
GUUCCGUUGGCGUAUUGGUAACGCGUCUCCUUCCUAAGGAGAAGACUGCGGAUUCGUCUCCCGUACGGAACG [A15U C31U G52A A57U G58C]	≤ 0.5
GUUCCGUUGGCGUAAUGGUCACGCGUCUCCCUCCUAAGGAGAAAAUUGCGGGUUCGAGUCCCGUACGGCACG [A20C G44A C46U A69C]	0.698
GUUCCGUUGGCGUUAUGGUAACCCGUCUGCCUCCUAAGGAGAAGACUGCGAGUUCUAGUCCCGUACGGAACG [A14U G23C C29G G51A G56U]	≤ 0.5
GUUCUGUUGGCGUAAUGGUAAUGCGUUUCCCUCCUAAGGAGGAGACUGCGGGUUAGAGUACCGUACGGAACG [C5U C22U C27U A42G C55A C60A]	≤ 0.5

Variant	yeast fitness
GUUCCGUUGGUGUAAUGGUAACGCGUCUUCCUCCUAAGAAGAAGACUGCGGGUUCGAGUCCCGUACGGAACG [C11U C29U G39A]	0.619
GUUCCGUUGGCAUAAUGGUAACGCGUCUCCCUCCUAAGGAGAAGACUGCGGGUUAGAGUCCCGUCCGGAACG [G12A C55A A65C]	≤ 0.5
GUUCCGUUGGAGUAAUGGUAACGCGUCUCCCACCUAAGGAGAAGACUGCGGGUUCGAGUCCCGUACGGAUCG [C11A U32A A70U]	≤ 0.5
GUUCCGUUGGCGUAAUGGAAACGCGUCUCCCUCCAAGGGAGAUGCCUGCGGGUUCGAGUCCCGUACGGAACG [U19A U35A A37G A43U A45C]	≤ 0.5
GUUCCGUUGGCGUAAUGGUAACGCGUCUCCGUCCUUAGGAGAAGACUGCGGGCUCGAGUCACGUACGAAACG [C31G A36U U53C C61A G68A]	≤ 0.5
GUUCCGUUGGCGUAAUGGUAACGCCUCUCCCUCCUAAGGAGAAGGCUGCAGGUUCGAGUCCGGUACGGAACG [G25C A45G G50A C62G]	≤ 0.5
GUUCUGUUGGCGUAAUGGUAACGCGUCUCCCUCCUAAGGAGAAGACUGCGGGUUCGAGUCCCGUACGGAUCG [C5U A70U]	0.98
GUUCCGUUGCCGUAAUGGUAACGCGUCUCCCUCCUAAGGAGAAAACUGCGGGUUCGAGUCCCGUACGGAUCG [G10C G44A A70U]	≤ 0.5
GUUUGGUUGGCAUUAUGGUAACGCGUCUCCCUCCUAAGGAGAAGACUGCGGGUACGUGUCCCGUACGGAACG [C4U C5G G12A A14U U54A A57U]	≤ 0.5
GUUCCGUUGGCGUAAUAGUAACGCGUCUCCCUCCUAAGGAGAAGACUGCGGGUUCGUGUCCCGUACGGAACG [G17A A57U]	0.644
GUUACGUGGGCGUAAUGGUAACGCGUCUCCCUCCUAAGGAGAAGACUGCGGGUUCGAGUCCCGCACGGAACG [C4A U8G U64C]	0.545
GUUCCGUUGGCGUAAUGGUAACGCGUGCCCCUCCUAAGGAGAAGACUGCGGGUUCGAGUCCCGUACGGAACG [C27G U28C]	0.609
GAUCCGUUGGCGUCAUGGUAACGCGUCUCCCUCCUGAGGAGAAGACUGCGGGUUCGAGUCCCGUAUGGAACG [U2A A14C A36G C66U]	0.639
GUCCCGUUGCCGUAAUGGUAACGCGUCUCCCUUCUAAGGCGAAGACUGCGGGUUCGAGUCCCGUACGGAACG [U3C G10C C33U A40C]	≤ 0.5
GUUCAGUUCGCGUAAUGGUAACGCGUCUCCCUCCUUAGGAGAAGACUGCAGGUUCGAGGCCCGUACGGAACG [C5A G9C A36U G50A U59G]	0.542
GUUCCGUUGGCCUAAUGGUAACGCGUCUCGCUCCUAUGGAAAAGACUGCGGGUUCGACUCCCGUACGGAACG [G12C C30G A37U G41A G58C]	0.581
GUUACGUUGGCGUAAUGGUAACGCGUCUCCCUCUUAAGGAGAAGACUGCGGGUUCGAGUCCCGUACGGAACG [C4A C34U]	0.666
GUUCCGUUGGCGUCAUGGUAACGCGUCUCCCUCCUAAGGAGUAGACUGCGGGUUCGAGUGCCGUACGGAGCG [A14C A42U C60G A70G]	≤ 0.5
